The assay has as its target T1, Renin (Homo sapiens, UniProt P00797).
T1 sequence (P00797 whole entry): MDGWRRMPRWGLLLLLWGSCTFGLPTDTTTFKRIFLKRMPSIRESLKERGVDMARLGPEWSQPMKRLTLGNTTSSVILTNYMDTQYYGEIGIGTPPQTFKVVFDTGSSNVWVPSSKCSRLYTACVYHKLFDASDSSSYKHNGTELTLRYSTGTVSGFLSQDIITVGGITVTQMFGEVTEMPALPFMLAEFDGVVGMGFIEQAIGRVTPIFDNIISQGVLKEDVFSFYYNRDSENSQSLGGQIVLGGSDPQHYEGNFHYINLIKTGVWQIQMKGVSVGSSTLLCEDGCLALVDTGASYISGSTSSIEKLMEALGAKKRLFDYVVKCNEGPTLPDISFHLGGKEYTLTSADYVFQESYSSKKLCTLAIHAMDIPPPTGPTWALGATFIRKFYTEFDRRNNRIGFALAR
Briefly: In vitro inhibitory activity against human renal renin using radioimmunoassay for angiotensin I production. A digest of the protocol: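 Purified human renin enzyme, assayed in maleate buffer at pH 6.0. The remaining conditions follow a previously published protocol.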

For orientation: IC50 means the concentration that inhibits the measured activity by half.

`C=CCCCC(C[C@@H](O)[C@H](Cc1ccccc1)NC(=O)OC(C)(C)C)C(=O)N[C@@H](CC1CCCCC1)[C@@H](O)[C@@H](CO)CC(C)C` (stereo not given in full) displayed an IC50 of 12 nM. That is a double-digit nanomolar value.

`C=C(C[C@H](O)[C@H](CC1CCCCC1)NC(=O)[C@H](C)C[C@@H](O)[C@H](Cc1ccccc1)NC(=O)OC(C)(C)C)C(=O)NCC(C)C` showed an IC50 of 20 nM.

For the molecule `C=C(C[C@H](O)[C@H](CC1CCCCC1)NC(=O)[C@@H](C)C[C@@H](O)[C@H](Cc1ccccc1)NC(=O)OC(C)(C)C)C(=O)NCC(C)C`, the half-maximal inhibitory concentration (IC50) was 100 nM.

For the molecule `C=C(C[C@H](O)[C@H](CC1CCCCC1)NC[C@H](C)C[C@@H](O)[C@H](Cc1ccccc1)NC(=O)OC(C)(C)C)C(=O)NCC(C)C`, the IC50 is > 10000 nM.

`C=C(C[C@H](O)[C@H](CC1CCCCC1)NC(=O)C(C)CC(O)[C@H](Cc1ccccc1)NC(=O)OC(C)(C)C)C(=O)NCC(C)C` (single isomer, unassigned) yielded a half-inhibitory concentration (IC50) of 20 nM.

Turning to `CC(C)C[C@H](C[C@@H](O)[C@H](Cc1ccccc1)NC(=O)OC(C)(C)C)C(=O)N[C@@H](CC1CCCCC1)[C@@H](O)[C@@H](CO)CC(C)C`, the midpoint of inhibition, the IC50, lay at 6 nM.

Molecule `C=CCCC[C@H](C[C@@H](O)[C@H](Cc1ccccc1)NC(=O)OC(C)(C)C)C(=O)N[C@@H](CC1CCCCC1)[C@@H](O)CC(=C)C(=O)NCC(C)C` gave an IC50 of 1 nM.

`C=C(C[C@H](O)[C@H](CC1CCCCC1)NC(=O)C(Cc1c[nH]cn1)NC(=O)[C@H](Cc1ccccc1)NC(=O)OC(C)(C)C)C(=O)NCC(C)C` (stereo not given in full) yielded a half-maximal inhibitory concentration (IC50) of 2 nM.

Regarding `C=C(C[C@H](O)[C@H](CC1CCCCC1)NC(=O)[C@@H](C[C@@H](O)[C@H](Cc1ccccc1)NC(=O)OC(C)(C)C)Cn1ccnn1)C(=O)NCC(C)C`, the IC50 amounted to 95 nM.

For the molecule `C=CCCCC(NC(=O)[C@H](Cc1ccccc1)NC(=O)OC(C)(C)C)C(=O)N[C@@H](CC1CCCCC1)[C@@H](O)CC(=C)C(=O)NCC(C)C` (mixture of isomers), the IC50 is 18 nM. Compared with the last molecule, the IC50 is about 5.3-fold lower.

In the case of `C=C(C[C@H](O)[C@H](CC1CCCCC1)NC(=O)[C@@H](C[C@H](O)[C@H](Cc1ccccc1)NC(=O)OC(C)(C)C)Cn1ccnn1)C(=O)NCC(C)C`, the IC50 is 2700 nM.

Take `C=C(C[C@H](O)[C@H](CC1CCCCC1)NC(=O)C(CCCCCC)CC(O)[C@H](Cc1ccccc1)NC(=O)OC(C)(C)C)C(=O)NCC(C)C` (stereo not given in full): the half-maximal inhibitory concentration (IC50) was 70 nM. Against the preceding molecule, the IC50 is about 39-fold lower.

Take `C=C(C[C@H](O)[C@H](CC1CCCCC1)NC(=O)C(CC(C)C)NC(=O)[C@H](Cc1ccccc1)NC(=O)OC(C)(C)C)C(=O)NCC(C)C` (stereo not given in full): the IC50 was determined as 6 nM.

`C=CCCC[C@@H](C[C@@H](O)[C@H](Cc1ccccc1)NC(=O)OC(C)(C)C)C(=O)N[C@@H](CC1CCCCC1)[C@@H](O)CC(=C)C(=O)NCC(C)C`: half-maximal inhibition (IC50) required 8 nM. This IC50 and that of the molecule before are within 1.5-fold of each other.

As for `C=C(C[C@H](O)[C@H](CC1CCCCC1)NC(=O)C(CC(C)C)CC(O)[C@H](Cc1ccccc1)NC(=O)OC(C)(C)C)C(=O)NCC(C)C` (stereo not given in full), the concentration for half-maximal inhibition (IC50) worked out at 25 nM.

The molecule `C=C(C[C@H](O)[C@H](CC1CCCCC1)NC(=O)C(CCCCC)CC(O)[C@H](Cc1ccccc1)NC(=O)OC(C)(C)C)C(=O)NCC(C)C` (stereo not given in full) had an IC50 of 19 nM.

In turn, `C=C(C[C@H](O)[C@H](CC1CCCCC1)NC(=O)C(C)NC(=O)[C@H](Cc1ccccc1)NC(=O)OC(C)(C)C)C(=O)NCC(C)C` (stereo not given in full) displayed a half-inhibitory concentration (IC50) of 10 nM. Compared with the last molecule, the IC50 is about 1.9-fold lower.

As to `C=C(C[C@H](O)[C@H](CC1CCCCC1)NC(=O)C(CCCC)NC(=O)[C@H](Cc1ccccc1)NC(=O)OC(C)(C)C)C(=O)NCC(C)C` (mixture of isomers), the IC50 was 2 nM.

In turn, `C=C(C[C@H](O)[C@H](CC1CCCCC1)NC(=O)[C@H](C)C[C@H](O)[C@H](Cc1ccccc1)NC(=O)OC(C)(C)C)C(=O)NCC(C)C` returned an IC50 of 3000 nM.

For the molecule `C=C(C[C@H](O)[C@H](CC1CCCCC1)NC(=O)C(CCCC)CC(O)[C@H](Cc1ccccc1)NC(=O)OC(C)(C)C)C(=O)NCC(C)C` (stereo not given in full), half-maximal inhibition (IC50) required 5.5 nM.
